ChEMBL document CHEMBL2346640, “Bromo-deaza-SAH: a potent and selective DOT1L inhibitor” (Bioorg Med Chem, 2013)
Activity calls are given as the source filed them. The rule behind the calls is not given here.

Assays:
[1] = biological target: Protein arginine N-methyltransferase 3 (Homo sapiens, UniProt O60678); assay: Inhibition of PRMT3 (unknown origin) using [3H]SAM assessed as inhibition of biotinylated-H4 (1 to 24 amino acid residues) methylation after 1 hr by scintillation proximity assay
[2] = biological target: T1, N-lysine methyltransferase KMT5A (Homo sapiens) (UniProt Q9NQR1); assay: Inhibition of SETD8 (unknown origin) using [3H]SAM assessed as inhibition of biotinylated-H4 (1 to 24 amino acid residues) methylation at 0.1 to 100 uM after 1 hr by scintillation proximity assay
T1 sequence (whole entry): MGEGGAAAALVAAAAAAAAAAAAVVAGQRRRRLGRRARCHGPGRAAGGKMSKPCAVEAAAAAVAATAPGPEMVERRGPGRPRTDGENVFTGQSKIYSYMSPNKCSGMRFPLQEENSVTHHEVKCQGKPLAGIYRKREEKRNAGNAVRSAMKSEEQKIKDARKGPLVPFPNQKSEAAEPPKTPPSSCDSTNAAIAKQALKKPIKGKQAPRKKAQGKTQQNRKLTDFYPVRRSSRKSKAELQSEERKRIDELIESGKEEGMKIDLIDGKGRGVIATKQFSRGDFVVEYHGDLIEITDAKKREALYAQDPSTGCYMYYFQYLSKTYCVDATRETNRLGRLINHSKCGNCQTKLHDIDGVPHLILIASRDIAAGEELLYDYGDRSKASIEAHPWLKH

[3] = biological target: T2, Histone-lysine N-methyltransferase SETD7 (Homo sapiens) (UniProt Q8WTS6); assay: Inhibition of SETD7 (unknown origin) using [3H]SAM assessed as inhibition of biotinylated-H3 (1 to 25 amino acid residues) methylation at 0.1 to 100 uM after 1 hr by scintillation proximity assay
T2 sequence (whole entry): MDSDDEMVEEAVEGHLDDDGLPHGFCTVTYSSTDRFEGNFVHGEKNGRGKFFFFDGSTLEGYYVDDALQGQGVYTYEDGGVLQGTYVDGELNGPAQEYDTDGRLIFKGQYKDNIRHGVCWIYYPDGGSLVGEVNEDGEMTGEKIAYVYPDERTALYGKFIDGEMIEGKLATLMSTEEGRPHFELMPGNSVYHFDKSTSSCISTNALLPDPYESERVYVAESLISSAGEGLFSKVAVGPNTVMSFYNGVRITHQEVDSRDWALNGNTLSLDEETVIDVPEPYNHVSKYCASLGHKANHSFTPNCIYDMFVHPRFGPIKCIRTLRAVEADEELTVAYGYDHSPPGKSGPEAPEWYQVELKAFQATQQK
Outline: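 Triplicates, 1 h at room temperature, compound at 100 nM–100 µM. Guanidine HCl stop, then Flashplate CPM normalised to controls. Ki = IC50/2.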

[4] = biological target: T3, Histone-lysine N-methyltransferase EHMT1 (Homo sapiens) (UniProt Q9H9B1); assay: Inhibition of EHMT1 (unknown origin) using [3H]SAM assessed as inhibition of biotinylated-H3 (1 to 25 amino acid residues) methylation at 0.1 to 100 uM after 1 hr by scintillation proximity assay
T3 sequence (whole entry): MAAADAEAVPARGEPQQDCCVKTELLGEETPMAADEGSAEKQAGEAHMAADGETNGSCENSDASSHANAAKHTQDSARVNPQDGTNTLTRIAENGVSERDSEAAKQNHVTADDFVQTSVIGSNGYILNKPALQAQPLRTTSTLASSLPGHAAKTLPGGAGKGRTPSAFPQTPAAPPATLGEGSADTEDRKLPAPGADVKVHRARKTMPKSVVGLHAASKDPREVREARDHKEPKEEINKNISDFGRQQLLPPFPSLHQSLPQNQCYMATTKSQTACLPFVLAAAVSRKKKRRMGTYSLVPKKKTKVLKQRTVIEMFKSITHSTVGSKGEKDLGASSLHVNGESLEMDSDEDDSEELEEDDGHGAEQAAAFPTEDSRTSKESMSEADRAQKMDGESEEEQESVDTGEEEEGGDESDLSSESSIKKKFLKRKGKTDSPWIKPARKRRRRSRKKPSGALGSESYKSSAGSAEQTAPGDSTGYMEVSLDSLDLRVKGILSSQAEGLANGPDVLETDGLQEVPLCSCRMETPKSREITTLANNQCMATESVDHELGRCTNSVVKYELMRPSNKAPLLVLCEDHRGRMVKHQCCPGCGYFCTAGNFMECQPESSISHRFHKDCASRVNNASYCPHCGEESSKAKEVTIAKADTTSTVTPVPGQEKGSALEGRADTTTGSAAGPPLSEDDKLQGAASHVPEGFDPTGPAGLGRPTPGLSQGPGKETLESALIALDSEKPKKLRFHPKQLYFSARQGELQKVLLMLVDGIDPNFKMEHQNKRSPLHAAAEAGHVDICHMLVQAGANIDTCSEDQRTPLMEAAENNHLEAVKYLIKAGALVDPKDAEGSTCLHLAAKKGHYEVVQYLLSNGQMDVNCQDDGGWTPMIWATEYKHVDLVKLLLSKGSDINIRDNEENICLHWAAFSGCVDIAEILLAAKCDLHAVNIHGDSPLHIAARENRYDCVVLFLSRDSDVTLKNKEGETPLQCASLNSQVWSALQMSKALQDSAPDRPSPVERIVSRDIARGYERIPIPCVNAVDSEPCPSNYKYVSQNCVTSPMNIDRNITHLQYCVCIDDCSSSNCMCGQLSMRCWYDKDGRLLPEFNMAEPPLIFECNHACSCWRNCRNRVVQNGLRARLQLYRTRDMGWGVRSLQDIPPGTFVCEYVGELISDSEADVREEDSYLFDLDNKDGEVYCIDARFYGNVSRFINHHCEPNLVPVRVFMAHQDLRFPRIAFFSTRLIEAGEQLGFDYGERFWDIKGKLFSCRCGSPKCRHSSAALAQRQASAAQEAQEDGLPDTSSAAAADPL
Outline: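 Triplicates, 1 h at room temperature. Compound range 100 nM–100 µM. Guanidine stop, then Flashplate counting against no-compound and no-enzyme controls. Ki derived as IC50/2.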

[5] = biological target: Histone-lysine N-methyltransferase 2A (Homo sapiens) (UniProt Q03164); assay: Inhibition of MLL1 (unknown origin) using [3H]SAM assessed as inhibition of biotinylated-H3 (1 to 25 amino acid residues) methylation at 0.1 to 100 uM after 1 hr by scintillation proximity assay
[6] = biological target: T4, Histone-lysine N-methyltransferase EHMT2 (Homo sapiens) (UniProt Q96KQ7); assay: Inhibition of G9a (unknown origin) using [3H]SAM assessed as inhibition of biotinylated-H3 (1 to 25 amino acid residues) methylation after 1 hr by scintillation proximity assay
T4 sequence (whole entry): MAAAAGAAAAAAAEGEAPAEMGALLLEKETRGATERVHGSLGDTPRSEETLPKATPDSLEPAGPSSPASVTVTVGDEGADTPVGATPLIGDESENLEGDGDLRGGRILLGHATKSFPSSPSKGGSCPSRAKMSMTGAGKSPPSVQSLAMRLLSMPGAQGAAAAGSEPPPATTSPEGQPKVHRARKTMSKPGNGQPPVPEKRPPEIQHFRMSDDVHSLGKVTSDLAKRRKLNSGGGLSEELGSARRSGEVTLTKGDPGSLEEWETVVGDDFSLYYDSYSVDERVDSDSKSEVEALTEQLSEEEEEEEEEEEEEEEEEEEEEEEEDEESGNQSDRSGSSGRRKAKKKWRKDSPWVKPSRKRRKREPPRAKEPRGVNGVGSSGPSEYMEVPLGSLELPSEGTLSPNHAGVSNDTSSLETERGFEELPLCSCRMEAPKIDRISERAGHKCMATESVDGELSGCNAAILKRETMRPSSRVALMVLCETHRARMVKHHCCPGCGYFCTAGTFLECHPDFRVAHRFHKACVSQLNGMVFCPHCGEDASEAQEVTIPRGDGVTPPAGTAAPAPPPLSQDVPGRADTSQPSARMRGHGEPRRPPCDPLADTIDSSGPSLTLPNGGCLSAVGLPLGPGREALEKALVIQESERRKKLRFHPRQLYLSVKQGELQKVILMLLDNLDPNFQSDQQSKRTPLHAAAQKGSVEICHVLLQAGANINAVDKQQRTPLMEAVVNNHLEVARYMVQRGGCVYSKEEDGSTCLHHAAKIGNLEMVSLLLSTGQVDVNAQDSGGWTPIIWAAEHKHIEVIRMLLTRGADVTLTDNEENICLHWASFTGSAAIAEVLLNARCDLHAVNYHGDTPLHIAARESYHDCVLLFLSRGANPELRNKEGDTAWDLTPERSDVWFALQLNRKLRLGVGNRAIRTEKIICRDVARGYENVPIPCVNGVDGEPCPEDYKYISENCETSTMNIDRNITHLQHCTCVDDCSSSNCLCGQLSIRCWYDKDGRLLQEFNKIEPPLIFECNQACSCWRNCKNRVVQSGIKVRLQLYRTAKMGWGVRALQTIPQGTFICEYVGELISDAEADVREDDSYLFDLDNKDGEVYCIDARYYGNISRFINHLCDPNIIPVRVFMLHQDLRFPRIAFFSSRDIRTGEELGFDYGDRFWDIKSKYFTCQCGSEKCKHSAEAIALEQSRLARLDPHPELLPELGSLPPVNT
Outline: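 Triplicates, 1 h at room temperature. Guanidine HCl stop, then Flashplate CPM. Compound at 100 nM–100 µM. Activity normalised to no-compound (100%) and no-enzyme (0%) controls. Ki = IC50/2.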

[7] = biological target: T5, Nicotinamide N-methyltransferase (Homo sapiens, UniProt P40261); assay: Inhibition of recombinant full length human NNMT measured for 30 mins by SAHH-coupled fluorescence assay
T5 sequence (P40261 whole entry): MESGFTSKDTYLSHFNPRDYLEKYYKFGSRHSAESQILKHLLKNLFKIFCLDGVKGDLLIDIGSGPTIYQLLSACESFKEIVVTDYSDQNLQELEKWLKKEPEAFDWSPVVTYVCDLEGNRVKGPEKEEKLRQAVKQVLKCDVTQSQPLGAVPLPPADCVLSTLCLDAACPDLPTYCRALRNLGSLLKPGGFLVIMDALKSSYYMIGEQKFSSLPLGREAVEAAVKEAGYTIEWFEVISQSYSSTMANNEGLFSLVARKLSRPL
Outline: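 Compound at 0.1–100 µM. Fluorescence (ex 360, em 528 nm) followed for 30 min; rates taken from initial linear slopes and expressed as % activity. IC50 from a four-parameter logistic fit; SD from three independent experiments.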

[8] = biological target: DNA (cytosine-5)-methyltransferase 1 (Homo sapiens, UniProt P26358); assay: Inhibition of DNMT1 (unknown origin) using [3H]-SAM assessed as inhibition of dsDNA methylation after 1 hr by scintillation proximity assay
Sequence of DNA (cytosine-5)-methyltransferase 1 (P26358 whole entry): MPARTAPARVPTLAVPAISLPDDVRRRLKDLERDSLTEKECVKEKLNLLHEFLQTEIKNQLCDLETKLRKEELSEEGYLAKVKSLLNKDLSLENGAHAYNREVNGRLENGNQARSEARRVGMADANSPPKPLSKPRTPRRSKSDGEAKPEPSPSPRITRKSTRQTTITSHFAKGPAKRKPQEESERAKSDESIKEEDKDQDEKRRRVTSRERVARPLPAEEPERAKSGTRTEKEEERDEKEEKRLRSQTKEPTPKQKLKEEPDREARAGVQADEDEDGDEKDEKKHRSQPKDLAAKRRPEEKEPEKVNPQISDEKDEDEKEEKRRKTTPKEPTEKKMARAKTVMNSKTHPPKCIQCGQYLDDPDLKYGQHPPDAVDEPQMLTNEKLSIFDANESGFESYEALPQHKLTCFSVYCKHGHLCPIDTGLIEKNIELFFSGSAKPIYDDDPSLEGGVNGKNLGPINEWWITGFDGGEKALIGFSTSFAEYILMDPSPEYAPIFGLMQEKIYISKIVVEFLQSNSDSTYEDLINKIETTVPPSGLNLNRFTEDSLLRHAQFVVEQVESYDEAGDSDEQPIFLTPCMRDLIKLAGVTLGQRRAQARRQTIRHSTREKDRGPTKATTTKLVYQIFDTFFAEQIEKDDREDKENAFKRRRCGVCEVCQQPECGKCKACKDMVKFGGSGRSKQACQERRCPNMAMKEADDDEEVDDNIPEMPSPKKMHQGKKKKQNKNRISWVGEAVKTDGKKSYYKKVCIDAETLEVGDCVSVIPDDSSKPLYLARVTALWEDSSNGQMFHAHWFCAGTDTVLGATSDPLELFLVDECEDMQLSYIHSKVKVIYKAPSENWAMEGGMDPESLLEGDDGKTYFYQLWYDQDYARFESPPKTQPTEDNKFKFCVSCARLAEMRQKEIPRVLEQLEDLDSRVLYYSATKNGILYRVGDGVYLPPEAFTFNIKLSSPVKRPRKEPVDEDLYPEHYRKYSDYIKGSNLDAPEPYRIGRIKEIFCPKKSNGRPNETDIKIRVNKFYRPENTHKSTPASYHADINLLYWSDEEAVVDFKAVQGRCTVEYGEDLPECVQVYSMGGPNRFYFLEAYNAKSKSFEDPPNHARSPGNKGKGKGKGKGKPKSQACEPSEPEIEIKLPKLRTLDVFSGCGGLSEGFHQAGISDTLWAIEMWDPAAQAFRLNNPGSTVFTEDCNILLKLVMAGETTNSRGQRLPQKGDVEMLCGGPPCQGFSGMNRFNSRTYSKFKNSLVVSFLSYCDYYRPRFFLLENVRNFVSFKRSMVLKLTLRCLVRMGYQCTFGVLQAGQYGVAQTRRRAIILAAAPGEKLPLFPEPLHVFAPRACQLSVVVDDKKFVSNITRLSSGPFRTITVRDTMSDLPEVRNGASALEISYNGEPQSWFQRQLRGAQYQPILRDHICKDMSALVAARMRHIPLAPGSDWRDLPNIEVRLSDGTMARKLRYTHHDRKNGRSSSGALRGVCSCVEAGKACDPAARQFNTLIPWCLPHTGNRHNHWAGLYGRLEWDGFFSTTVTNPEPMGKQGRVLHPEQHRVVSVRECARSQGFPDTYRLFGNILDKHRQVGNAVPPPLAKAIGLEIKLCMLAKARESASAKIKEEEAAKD
Outline: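 Incubated 1 h at 37 °C, quenched with guanidine HCl, then counted on a Flashplate. IC50 was taken at the SAM Km and converted to Ki as IC50/2.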

Homo sapiens = species on record: Homo sapiens; assay: Inhibition of PRC2 complex (unknown origin) using [3H]SAM assessed as inhibition of biotinylated-H3 (21 to 44 amino acid residues) methylation at 0.1 to 100 uM after 1 hr by scintillation proximity assay
[9] = biological target: Protein arginine N-methyltransferase 5 (Homo sapiens, UniProt O14744); assay: Inhibition of PRMT5 (unknown origin) using [3H]SAM after 1 hr by scintillation proximity assay
Sequence of Protein arginine N-methyltransferase 5 (O14744 whole entry): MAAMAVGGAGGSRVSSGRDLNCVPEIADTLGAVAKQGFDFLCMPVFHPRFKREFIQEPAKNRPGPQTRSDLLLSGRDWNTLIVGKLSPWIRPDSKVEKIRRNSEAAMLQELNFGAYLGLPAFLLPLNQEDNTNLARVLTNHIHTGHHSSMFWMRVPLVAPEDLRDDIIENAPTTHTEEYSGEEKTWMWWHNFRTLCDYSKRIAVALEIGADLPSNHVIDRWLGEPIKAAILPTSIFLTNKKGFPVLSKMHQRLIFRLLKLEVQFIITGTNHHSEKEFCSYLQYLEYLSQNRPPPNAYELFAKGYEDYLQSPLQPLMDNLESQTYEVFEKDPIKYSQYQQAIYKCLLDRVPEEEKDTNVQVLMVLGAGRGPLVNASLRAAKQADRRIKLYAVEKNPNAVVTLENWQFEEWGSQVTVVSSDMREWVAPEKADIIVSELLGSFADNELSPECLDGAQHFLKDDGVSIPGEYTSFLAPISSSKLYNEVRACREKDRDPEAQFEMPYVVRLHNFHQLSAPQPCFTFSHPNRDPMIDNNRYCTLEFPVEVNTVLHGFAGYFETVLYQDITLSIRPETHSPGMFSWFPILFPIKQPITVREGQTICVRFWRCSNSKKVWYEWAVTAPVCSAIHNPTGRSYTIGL
Outline: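 Triplicates, 1 h at room temperature, compound at 100 nM–100 µM. Guanidine quench, then Flashplate counting. Ki calculated as IC50/2.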

[10] = biological target: Histone-lysine N-methyltransferase SUV39H2 (Homo sapiens) (UniProt Q9H5I1); assay: Inhibition of SUV39H2 (unknown origin) using [3H]SAM assessed as inhibition of biotinylated-H3 (1 to 25 amino acid residues) methylation at 0.1 to 100 uM after 1 hr by scintillation proximity assay
Sequence of Histone-lysine N-methyltransferase SUV39H2 (Homo sapiens) (Q9H5I1 whole entry, the tested form may be a part): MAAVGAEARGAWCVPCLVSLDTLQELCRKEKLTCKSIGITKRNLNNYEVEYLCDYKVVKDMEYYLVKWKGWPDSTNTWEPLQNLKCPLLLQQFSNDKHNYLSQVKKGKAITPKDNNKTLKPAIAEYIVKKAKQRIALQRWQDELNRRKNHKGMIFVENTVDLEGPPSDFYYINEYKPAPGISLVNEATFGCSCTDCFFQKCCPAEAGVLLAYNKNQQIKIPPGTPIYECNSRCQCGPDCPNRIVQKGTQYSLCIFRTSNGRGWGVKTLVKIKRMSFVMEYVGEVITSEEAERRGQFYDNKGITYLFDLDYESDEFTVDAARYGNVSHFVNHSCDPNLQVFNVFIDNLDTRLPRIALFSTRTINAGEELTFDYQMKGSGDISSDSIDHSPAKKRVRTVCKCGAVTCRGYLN
Outline: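 Triplicate 1 h room-temperature reactions with compound at 100 nM–100 µM. Read on Flashplate after guanidine quench. Ki = IC50/2.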

Sequence of Protein arginine N-methyltransferase 3 (O60678 whole entry, the tested form may be a part): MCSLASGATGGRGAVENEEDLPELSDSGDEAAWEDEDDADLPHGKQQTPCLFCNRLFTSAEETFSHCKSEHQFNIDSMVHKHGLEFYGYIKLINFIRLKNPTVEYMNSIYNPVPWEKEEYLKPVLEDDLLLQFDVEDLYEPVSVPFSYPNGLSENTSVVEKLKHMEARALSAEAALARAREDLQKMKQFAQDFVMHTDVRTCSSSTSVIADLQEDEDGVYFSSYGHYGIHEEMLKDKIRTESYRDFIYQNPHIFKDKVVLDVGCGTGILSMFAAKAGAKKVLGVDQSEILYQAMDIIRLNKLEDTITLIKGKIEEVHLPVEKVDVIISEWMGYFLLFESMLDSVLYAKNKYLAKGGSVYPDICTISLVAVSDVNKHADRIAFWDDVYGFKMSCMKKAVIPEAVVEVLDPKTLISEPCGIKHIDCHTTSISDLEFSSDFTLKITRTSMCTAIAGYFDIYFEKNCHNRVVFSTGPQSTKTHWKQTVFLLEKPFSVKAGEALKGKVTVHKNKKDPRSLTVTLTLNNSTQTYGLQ

- IC50 [1]: 2300 nM
- Ki [1]: 1150 nM
- inhibition [2]: inactive
- inhibition [3]: inactive
- inhibition [4]: inactive
- inhibition [5]: inactive
- inhibition [6]: inactive
- IC50 [7]: 1500 nM
- Ki [7]: 750 nM
- IC50 [8]: 1900 nM
- Ki [8]: 950 nM
- inhibition (Homo sapiens): inactive
- IC50 [9]: 2300 nM
- Ki [9]: 1150 nM
- inhibition [10]: inactive
SMILES: Nc1ncnc2c1c(Br)cn2[C@@H]1O[C@H](CSCC[C@H](N)C(=O)O)[C@@H](O)[C@H]1O
